The source of these data is ChEMBL document CHEMBL5614410, “Design, Synthesis, and Evaluation of p53Y220C Acetylation Targeting Chimeras (AceTACs)” (J Med Chem, 2024).

The subject of data set [1] is CREB-binding protein/Histone acetyltransferase p300/Cellular tumor antigen p53 (Homo sapiens), P04637+Q09472+Q92793 [Y220C]. The data set can be described thus: Induction of interaction between FLAG-tagged p53Y220C mutant (unknown origin) and p300/CBP expressed in human NCI-H1299 cells at 10 uM pretreated for 2 hrs with p53Y220C mutant binder, PK9328 followed by incubation with compound for 18 hrs by co-immunoprecipitation analysis. Type of data set: cell-based. In short, it runs like this: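 NCI-H1299 (p53Y220C) cells were pretreated for 2 h with a 10 μM p53Y220C binder or a 10 μM p300 binder, then given compound at 3 μM for 18 h. p53-FLAG pull-down was followed by Western blot analysis.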

For data set [2], the system named is NCI-H1299. As to the kind of experiment: Antiproliferative activity against p53-null human NCI-H1299 cells assessed as reduction in cell viability at 0.47 to 15 uM incubated for 3 days by WST-8 assay. It counts as functional, cell-based. To be noted: dose 0.47-15 µM, time 3.0 day. In outline: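 p53-null NCI-H1299 cells were exposed to compound across the concentration series for 72 h before the viability read-out. Data are mean ± SD from three independent experiments.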

Data set [3] relates to NCI-H1299. As to the kind of experiment: Antiproliferative activity against human NCI-H1299 cells expressing p53Y220C mutant assessed as reduction in cell viability incubated for 3 days by WST-8 assay. Type of data set: functional. In short, it runs like this:
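NCI-H1299 p53Y220C cells were exposed to compound over a concentration range for 72 h, in some runs after 72 h of control or p300 siRNA, before the viability read-out. Values are mean ± SD of three independent experiments.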

Data set [4] deals with CREB-binding protein/Histone acetyltransferase p300/Cellular tumor antigen p53 (Homo sapiens), P04637+Q09472+Q92793 [Y220C]. As to the kind of experiment: AceTAC activity at FLAG-tagged p53Y220C mutant (unknown origin) expressed in human NCI-H1299 cells expressing p300/CBP assessed as upregulation of GADD45A mRNA expression at 3 uM incubated for 24 hrs by RT-PCR analysis. Type of data set: cell-based. In short, it runs like this: (§1)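 NCI-H1299 p53Y220C cells were treated with DMSO or compound at 3 μM for 24 h. mRNA of p53-target genes was measured by RT-qPCR, normalised to GAPDH and expressed relative to DMSO control. Values are mean ± SD of three independent experiments.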

Data set [5] has the same test system. As to the kind of experiment: AceTAC activity at FLAG-tagged p53Y220C mutant (unknown origin) expressed in human NCI-H1299 cells expressing p300/CBP assessed as stabilization of protein by measuring increase in aggregation temperature at 100 uM incubated for 1 hr at 32 to 50 degC by CETSA analysis. It counts as cell-based. In short, it runs like this: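 For CETSA, NCI-H1299 (p53Y220C) stable cells were treated with DMSO or 100 μM compound for 1 h, then heated at 32 to 50 °C. Soluble p53 was detected by Western blot. Representative of at least two independent experiments.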

The test system is the same in data set [6]. As to the kind of experiment: AceTAC activity at FLAG-tagged p53Y220C mutant (unknown origin) expressed in human NCI-H1299 cells expressing p300/CBP assessed as increase in p53 acetylation at lysine 382 residue at 10 uM pretreated for 2 hrs with p53Y220C mutant binder, PK9328 followed by incubation with compound for 18 hrs by western blot analysis. It counts as cell-based.

For data set [7] the test system is unchanged. As to the kind of experiment: AceTAC activity at p53Y220C mutant in human NUGC-3 cells expressing p300/CBP assessed as increase in p53 acetylation at lysine 382 residue incubated for 24 hrs by western blot analysis. It counts as cell-based. To be noted: dose 1-10 µM. In short, it runs like this:
(§2)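 BxPC3 or NUGC-3 cells, which express p53Y220C endogenously, were treated with DMSO or compound at 1, 3 or 10 μM for 24 h. Lysates were Western blotted for p53 and p53K382ac, with vinculin as loading control. Representative of two independent experiments.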

Data set [8] shares this test system. The data set can be described thus: AceTAC activity at FLAG-tagged p53Y220C mutant (unknown origin) expressed in human NCI-H1299 cells expressing p300/CBP assessed as increase in p53 acetylation at lysine 382 residue at 10 uM incubated for 24 hrs by western blot analysis relative to control. It counts as cell-based. In short, it runs like this: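 NCI-H1299 (p53Y220C) cells were treated at 0.1–10 μM (0.1, 0.3, 1, 3 or 10 μM) for 24 h. Lysates were Western blotted for p53 and p53K382ac, with vinculin as loading control. p53K382ac was normalised to total p53Y220C and quantified from two or three independent experiments.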

Data set [9] in a line: Plasma concentration in Swiss albino mouse at 50 mg/kg, ip measured after 8 hrs by LC-MS/MS analysis. It counts as ADME, organism-based. In outline: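 Swiss albino mice received a single 50 mg/kg intraperitoneal injection. Plasma levels were followed over 8 h. Each point is the mean ± SEM of three mice.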
A short description of data set [10]: Cytotoxicity against human U2OS cells harboring wild type p53 assessed as inhibition of cell growth at 10 uM incubated for 72 hrs by WST-8 assay. It counts as toxicity, cell-based. In outline:
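U2OS (WT p53) or normal prostate PNT2 cells were treated for 72 h at the indicated concentrations. Viability is mean ± SD of technical triplicates from two biological experiments.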

In data set [11] the test system is CREB-binding protein/Histone acetyltransferase p300/Cellular tumor antigen p53 (Homo sapiens), P04637+Q09472+Q92793 [Y220C]. As to the kind of experiment: AceTAC activity at FLAG-tagged p53Y220C mutant (unknown origin) expressed in human NCI-H1299 cells expressing p300/CBP assessed as BAX mRNA expression at 3 uM incubated for 24 hrs by RT-PCR analysis. Type of data set: cell-based. In outline: as §1

Data set [12] has the same test system. As to the kind of experiment: AceTAC activity at p53Y220C mutant in human BXPC-3 cells expressing p300/CBP assessed as increase in p53 acetylation at lysine 382 residue incubated for 24 hrs by western blot analysis. It counts as cell-based. To be noted: dose 1-10 µM. In short, it runs like this: as §2

Activity calls are given as the source filed them. The rule behind the calls is not given here.

With `CCn1c2ccc(CNCCOCCOCCOCCC(=O)NCCOc3ccc(CCc4nc5cc(-c6c(C)noc6C)ccc5n4CCN4CCOCC4)cc3F)cc2c2ccc(-c3cc(C)cs3)cc21`, the outcome in [1], in data set [2], in data set [6] and in data set [11] was inactive. Besides, in [3] (NCI-H1299, 72 h, time 3 day), the GI50 is 3000 nM. Further, the Activity result was “Dose-Dependent Effect” in [3] (time 3.0 day), “Dose-Dependent Effect” in [7], 235% in data set [8] and “Dose-Dependent Effect” in [12]. For the same compound, the result in data set [4] was Active. Besides, the ΔTm in [5] was 4.3 °C. Besides, in [9], the concentration at 8 h is over 400 nM. The inhibition at 72 h, 10 µM in [10] came out at 30%.
